Assay results taken from the RNAGym collection of RNA variant scans (doi:10.1126/science.aae0568).
This sample holds only a part of the variants without activity.

B1: tRNA (parent)
chain: GUUCCGUUGGCGUAAUGGUAACGCGUCUCCCUCCUAAGGAGAAGACUGCGGGUUCGAGUCCCGUACGGAACG

Variants of: B1
Experiment: yeast fitness relative to wild type (ratio to wild type); higher = fitter; tRNA-Arg(CCU), competitive growth, 37 C, YPD
In short: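 The tRNA-Arg(CCU) gene variants were made by chemical synthesis with a 3% per-site mutation rate at 69 sites and inserted at the native genomic locus of Saccharomyces cerevisiae. After pooling, the strains were competed in YPD at 37°C for 24 hours in six parallel replicates. Gene amplicons from the start population and each end population were read by 100-nucleotide paired-end sequencing, and Darwinian fitness relative to wild type was taken from genotype frequency changes. Genotypes needed ≥ 100 starting reads, and estimates < 0.5 were set to 0.5.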
Work on GUUUCGUUGGCGUAAUGGUAACGCGUCUCCCUCCUAAGGGGAAGACUGCGGGUUCGAGUCCCGCACGGAACG [C4U A40G U64C] yielded a yeast fitness of 0.952. With GUUCCGUUGCCGUAAUAGUAACGCGUCGCCCUCCUAAGAAGAAGACUGAGGGUUCGAGUCCCGUACGGAACG [G10C G17A U28G G39A C49A] the yeast fitness was no more than 0.5. Work on GUUCCGUUGGCGCAAUGGUAACGCGUCGCCCUCCUAAGGAGAAGACUGCGGGUACGAGUCCAGUACGGAACG [U13C U28G U54A C62A] yielded a yeast fitness of 0.624. Variant GUUCCGUUGGCGUAAUGGUAACGCGUCUCCCUCCUAAGGAGAACACUGCGGGUUUGAGUCCCGUACGGAACG [G44C C55U] has a yeast fitness of 0.731. Work on GUUCCGUUGGCGUAAUGGUAACGCGUCUCCCUCCUAAGGAGAAGACUGCGGGUUCGAGUACCGUGCGGAACG [C60A A65G] yielded a yeast fitness of 0.573. In the case of GUUCCGUGGGCGUAAUAGUAACGCGUCUCCCUCCUAAGGAGAAGACUCCGGGUUCGAGUCCCGUACGGAACG [U8G G17A G48C], the yeast fitness is reported as no more than 0.5. GUUCGGUUGGCGUAAUGGUAACGCGUCUCCCUCCUAAGGAGAAGACUGCGGGCUAGGGUCCCGUACGGAACG [C5G U53C C55A A57G] gave a yeast fitness of no more than 0.5. For GUUCCGUUGGCGUAAUGGUAACGCGUCCCCCUCCUAAGGAGAAGACUGCGGGUUCGAGUCCCGCACGGAACG [U28C U64C], the yeast fitness was 0.877. GUUCCGUUGGCGUAAUGGUCAGGCGUCUACCUCCUAAGGAGAAGACUGCGGGUUGCAGUCCCGUACGGAACG [A20C C22G C29A C55G G56C] gave a yeast fitness of no more than 0.5. GUUCCGUUGGCGUAAUGCUAACACGUCUCCCUCCUAAGGAGAAGACUGCGGGUUCGAGUCACGUACGGAACG [G18C G23A C61A] showed a yeast fitness of no more than 0.5. GUUGCGUUGGCGUAAUGGUAACGCGUCUCCCUCUUAAGGAAAAGACUGCGGGUUCGAGUCCCGUACGGAACG [C4G C34U G41A] showed a yeast fitness of no more than 0.5. For GAUCCGUUGGCGUAAUGGUCACGCGUCUCCCUCCUAAGGAGAAGACUGCGGGUUCGAGUCCUGUAGGGAACG [U2A A20C C62U C66G], the yeast fitness was no more than 0.5. Variant GUUGCGUUGGCGUAAUGGUAACGCGUCUCCCUCCUAAGGAGAAGACUGCGGGUUCGAGUCCCGUGCGGAACG [C4G A65G] has a yeast fitness of 1.02. Work on GUUCCGUUGGCGUAAUGGUAAUGCGUCUCCCUCCUAACGAGAAGACUGCGGGUUCGAGUCCCGUUUGGAACG [C22U G38C A65U C66U] yielded a yeast fitness of 0.547. Work on GUUCCGUAAGCGUAAUGGUAACGCGUCUCCCUCCUAUGGAGAAGAUUGCGGGUUCGAGUCUCGUAUGGAACG [U8A G9A A37U C46U C61U C66U] yielded a yeast fitness of no more than 0.5. GUUCCGUUGGCGUAAUGGUAACGCGUCCCCCUCCUAAGGAGCAGACUGCGGGUUUGAGUCCCGUACGCAACG [U28C A42C C55U G68C] showed a yeast fitness of no more than 0.5. GUUCUGUUGGUGUAAUGGUAACGCGUCUCCCUCCUUAGGAGAAGACUGCGGGUUCGAGUCCAGUACGGAACG [C5U C11U A36U C62A] showed a yeast fitness of no more than 0.5. In the case of GUUACGUUGGCGUAGUGGUAACGCGUCUCCCUGCUAAGGAGAAGACUGCGGGUUCGAGUACCGUACGGAACG [C4A A15G C33G C60A], the yeast fitness is reported as no more than 0.5. For GUUCCGUCGGCGUAAUGGUAAUGCGUCUCCCUCAUAAGGAGAAGACUGCGGGUUCGAGUCCCGUACGGAACG [U8C C22U C34A], the yeast fitness was 0.952. In the case of GUUCCGUUGGCGUAAUGGUAACGCGUCUCCCUCGUAAGGAGAAGACUGCGGGUUCAAGUCCCGUACGGAACG [C34G G56A], the yeast fitness is reported as 0.639. GUUACGUUGGCGUAAUGGUAACGCGUCACCCUCCUAAGGAGAAGACUGCGGGUUCGAGUCCUGUAAGGAACG [C4A U28A C62U C66A] gave a yeast fitness of no more than 0.5. GGUCCGUUGGCGUAAUGGUAACGAGUCUCCCUCCUAAGGAGAAGGCUGCGGGUUCGAGUCGUGUACGGAACG [U2G C24A A45G C61G C62U] showed a yeast fitness of no more than 0.5. In the case of GUUCCGUUGGCGUUAUGGUAACGCGUCUCCCUCCGAAGGAGAAGACUGCGGGUUCGAGUCCGGUACGGAACG [A14U U35G C62G], the yeast fitness is reported as no more than 0.5. Variant GUUCCGUUGGCGUAAUGGUAACGCGUCUCCCUCCUAAGGAGAAGACUGCGGGUUCGAAUCCCGUACGGCACG [G58A A69C] has a yeast fitness of 0.955. Work on GUUCCGUUGGCGUAAUGGUAACGCGUCUCCUUCCUAAGGAGAAGACUGCGGGUCCGAGCCCCGUACGGAACG [C31U U54C U59C] yielded a yeast fitness of 0.562. GUUCCGUUGGCAUAGUGGUAACGCGUCUGCCUCCUAAGGAGAAGACUACGGGUUCGAGUCCUGUAUGGAACG [G12A A15G C29G G48A C62U C66U] gave a yeast fitness of no more than 0.5. GCUCCGUUGGCGUAAUGGUAACGCGUCUCCCUCCUAAGGAGAAGACUGCGGGUUCGUGUCCCGUACCGAACG [U2C A57U G67C] showed a yeast fitness of 0.562. In the case of GUUCCGUUGGCGUAAUGGUAACGCGUCUCCCUCCUAAGGAGAAGGCUGUGGGUUGGAGUCGCGUACGGAACG [A45G C49U C55G C61G], the yeast fitness is reported as 0.732. Variant GUUCCGUUGGCGUAAUGGUAACGCGUCUCCCUCCUAAGGAGAAGACUGCGAGUUCGAGUUCCGUACAGAACG [G51A C60U G67A] has a yeast fitness of 0.567. Variant GUUCCGUUGGCGUAAUGGUAACGCGUCUCCCUCCUAAGGACAAGACUGCGGCUUCGAGUCCCGUACGGAACG [G41C G52C] has a yeast fitness of 0.527. GUUCCGUUGGCGUAAUGGUAACGCGUCCCCCUCGUAAGGGGAGGAGUGCGGAUUUGAGUCCCGUACGGAACG [U28C C34G A40G A43G C46G G52A C55U] gave a yeast fitness of 0.613. With GUUCCGUUGACGUAAUGGUAACGCGUCUCCCUCCUAAGGAGAAGACUGCGGGUUCAAGUCCCGUACGGUACG [G10A G56A A69U] the yeast fitness was 0.601. Work on GUUCCGUUGGCGUAAUGGUAAGGCGUCUCCCUCCUAAGGAGAAGACUGUGGGUUCGAGUCACGUACGGAACG [C22G C49U C61A] yielded a yeast fitness of 0.69. Variant GUUCCGUUGGCGUAAUGGUUUCGCGUCUCCCUGCGAAGGAGAAGACUGCUGGUUCGAGUCCCGUACGAAACG [A20U A21U C33G U35G G50U G68A] has a yeast fitness of 0.637. Variant GUUCCGUCGGCGUAAUGGUAAUGCGUUUCCCUCCUAAGGAGAAGACUGCGGGUUCGACUCCCGUACGGAACG [U8C C22U C27U G58C] has a yeast fitness of no more than 0.5. For GUUCCGUUCGCGUAAUGGUAACGCGUCUCUCUCCUAAGGAGAAGGCUGCGGGUUCGAGUCCCGUACGGAACG [G9C C30U A45G], the yeast fitness was no more than 0.5. GUUCUGUUGACGUAAUGGUAACGCGUCUCCCUCCUAAGGAGAAGACUGCGGGUUCGAGUCCCGUACGGAUCG [C5U G10A A70U] gave a yeast fitness of 0.609. With GUUCCGUUGGCGUAAUGGUAACGCGUCUCGCUCCUAAGGAGAAGACUGCGGGUUCGAGUCUCGUACGGUACG [C30G C61U A69U] the yeast fitness was no more than 0.5.
